Test system: MS2 coat protein
Assay: apparent Kd, MS2 coat protein; higher = weaker binding; RNA-MaP array; FMN 200 µM where present
Summary of the method: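 Binding was read on Illumina sequencing-chip clusters where stalled E. coli RNA polymerase had transcribed each design. A titration of SNAP-549-labelled MS2 coat protein began at 0.7 or 1.5 nM and doubled to 3 µM, once without ligand and once with constant ligand, in 100 mM Tris-HCl pH 7.5, 80 mM KCl, 4 mM MgCl2, BSA, DTT, yeast tRNA and Tween-20. The apparent Kd is the median of filtered per-cluster binding-curve fits, based on green signal normalised to red-channel RNA signal and control-cluster median Fmax.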

[1] = designed as: ON switch for flavin mononucleotide, no ligand
[2] = ligand present: flavin mononucleotide, designed as: ON switch for flavin mononucleotide
[3] = designed as: OFF switch for flavin mononucleotide, no ligand
[4] = ligand present: flavin mononucleotide, designed as: OFF switch for flavin mononucleotide

| Sequence | apparent Kd [1] | apparent Kd [2] | apparent Kd [3] | apparent Kd [4] |
| --- | --- | --- | --- | --- |
| GAGUGGAAGUAAGGAUAUAUAAUGAUAAUCACAGUAGAAGGUACUAACAUGAGGAUCACCCAUGUAGGACUAUACCAGAGAGGG | 17.4 nM | 16 nM |  |  |
| UAUAUAUAGUAAGGAUAUGUAAUUAUUUUAUUAACAGAAGGUACUGACAUGAGGAUCACCCAUGUUUUAGUGUGGGCAUGUAGA |  |  | 83.5 nM | 184 nM |
| GGUCGUCCCAUUAACAUGAGGAUCACCCAUGUCAAAAGACAUGAGGAUAUGCUACCUAAUUGGUAGCAGAAGGCAUGGACGACC | 1170 nM | 84.7 nM |  |  |
| AACAUGAGGAUCACCCAUGUACGCUGUAAUUACUCGCGUUGGCAGGAUAUGGGUUGGCUUCCGUCCCAGAAGGGUCAAGAUAAA | 253 nM | 105 nM |  |  |
| GGAUUUGGUCCAAUUUCGGUGAGUAAGGAUAUGCAUGGCAUACAUGAGGAUCACCCAUGUUGUCGGCAGAAGGUGCCACAACGU | 45.7 nM | 16.3 nM |  |  |
| GUGCCUUGGGAGAAGGCCCAAUGCAAAGCAUCGGGAGGAUAUUCAUAUAAUAAAUAAACAUGAGGAUCACCCAUGUGGCACAAA | 447 nM | 33 nM |  |  |
| UGGGCUACGUGGUCCGCCAGACGUAGAAGGGUCUACAUGAGGAUCACCCAUGUGACCGUUAGUGGACAGGAUAUACGCGGAGUG |  |  | 8.38 nM | 22.8 nM |
| AACGGGUGGGUAGGAUAUGGCUAUGUCUCAUUGCUAGAAGGACCAGCUACUACAUGAGGAUCACCCAUGUCGUAGUGCACCCAG | 20.5 nM | 6.04 nM |  |  |
| CCUCCACAUGAGGAUCACCCAUGUCAGGAUAUCGUGUGUUUUUUUUCGGUCUUUCGUGCGAGAAGGGACGUCUU |  |  | 30.5 nM | 33.8 nM |
| AAGCAUUGGCUUCUCAUCUACAUGAGGAUCACCCAUGUCGGGAGAAGGAGGCGUUGACAACUAGCCUAGGAUAUCCUAACGUGC |  |  | 6.74 nM | 7.26 nM |
| GUCAGCUCGUGAGGAUAUACAACACUGCUUCGGCAGAGUAUUAAGAUCACAUGAGGAUCACCCAUGUAGAAGGCACGAGCUGAU |  |  | 10.3 nM | 117 nM |
| CUAGCAACAUGAGGAUCACCCAUGUAGGAUAUCGCUAUUGUAAUCAUGAAACAUGAUUACAAUAGCGAGAAGGACAUAUGCUAC |  |  | 9.59 nM | 11 nM |
| CUUUUGUGAGGAUAUUCGUAGUAGAUAAAUAAAACUAUUACGGAGAAGGCACAUGAGGAUCACCCAUGUUCCUU |  |  | 16.7 nM | 54.5 nM |
| GCCAUCACGUGAGGAUAUGCUCCCGUUUCGGGAGCAGAAGGCAUGUCAUAAGACAUGAGGAUCACCCAUGUAGAUAAGAUGGCA | 236 nM | 12.4 nM |  |  |
| AGCUGUGGCCGAGGAUAUCUAAACCUCGAAAACGAAAUAUAAUCGAACAUGAGGAUCACCCAUGUAGAGAAGGCGGUCUCAGCA |  |  | 69.6 nM | 211 nM |
| UUUAUGUGAGGAUAUAGUACUCCUUCUAUUAUUUUUGAGUACUAGAAGGCACAUGAGGAUCACCCAUGUAGUAC |  |  | 22.5 nM | 48.6 nM |
| ACGAGGUCAGGAUAUACGGAGAGAGGGAGUUGGUUAGGGUAACAUGAGGAUCACCCAUGUAGAAGGGACUAGGG |  |  | 48.6 nM | 40.3 nM |
| CUGGGAUAGUGGGAUAGGGUUGCCAGAAGGGUCUACAUGAGGAUCACCCAUGUGGGUCCGAGUGGACAGGAUAUGGCGUCCGUA |  |  | 12.6 nM | 45.3 nM |
| CCGGCUGCCGUGAGGAUAUGCCCGCGCGCCCGCGGGCAGAAGGCACAUGAGGAUCACCCAUGUCCUGCGGUCCC |  |  | 17.4 nM | 19.9 nM |
| UUCAUGUGAGGAUAUAGUACUCCUUCUAUUAUUAUUGAGUAUUAGAAGGCACAUGAGGAUCACCCAUGUAGUAC |  |  | 29.8 nM | 43.4 nM |
| GACAUACAUGAGGAUCACCCAUGUACAGACGUACAAGGAUAUGUGUGGAAACCGUACUAUACAGAAGGUGUUUGUC | 73.1 nM | 33.9 nM |  |  |
| AUCAGCUCGUCAGGAUAUACGUCUCUGCGUCAGCAGUGUGGUAAGAUCACAUGAGGAUCACCCAUGUAGAAGGGACGAGCUGAU |  |  | 42.9 nM | 691 nM |
| UAUUAUCACGAAGGAUAUGCUGACAUGAGGAUCACCCAUGUAUGUAUAUUGGUCCAGCGUAUUUAGCAGAAGGUCGUGAGUAAA |  |  | 45.4 nM | 73.5 nM |
| UUUUCCAGGCAGAAGGGUCCUCACAUGAGGAUCACCCAUGUAAACGUGGAUAGGAUAUGCCACUGGGCUCGAUAAGAGUGGUUC | 640 nM | 128 nM |  |  |

| Sequence | apparent Kd [1] | apparent Kd [2] | apparent Kd [3] | apparent Kd [4] |
| --- | --- | --- | --- | --- |
| UAAUAAUAAUAAUAGCAGAAUUACAUGAGGAUCACCCAUGUAUAGGAUAUCGUCAGGAAUACUGACGAGAAGGAUACAAACUGC |  |  | 17.6 nM | 21.9 nM |
| AAACAUGUCCGAGGAUAUCUGAAAACAUUUUUAAGAGAAGGCGGACAUGAGGAUCACCCAUGUCUCUCCUCAUCAAAUCCAAAU |  |  | 17.5 nM | 73.2 nM |
| CUUAGACAUGAGGAUCACCCAUGUCAGGAUAUCGUCUACCUGUGGAAACACAGGUAGACGAGAAGGGAUGUGUU |  |  | 51.6 nM | 41.4 nM |
| AUACAUGAGGAUCACCCAUGUUACUGGGUCUUUUUAGAACGUAGAAGGAUGUUUUUAUACAUAACAUAGGAUAUACAAUAUUGU |  |  | 51.8 nM | 48.9 nM |
| GUGGUACAUGAGGAUCACCCAUGUUAGGAUAUCGCGUGAGGUAAAACUUACACACACACGAGAAGGGACGUCUU |  |  | 45.9 nM | 41 nM |
| UCCAACAUGAGGAUCACCCAUGUACAGGAUAUUAGAUCAGCUCAGCGCGUCCGUCAAGAUAUUUCUAAGAAGGGUACUGGGUAC |  |  | 20.2 nM | 33.1 nM |
| AAUCAUUAUCGUUAUUUAUAUUAUUCAGAAGGACAAUUAAUAGCACAUGAGGAUCACCCAUGUUUGUAGGAUAUGAUGUUAUAC | 15.2 nM | 7.95 nM |  |  |
| ACGUUGUCAGGAUAUCGUUAAUUUAGUUGUUUGUAUUAGUUCGAGAAGGGACAUGAGGAUCACCCAUGUUUGCU |  |  | 24.4 nM | 27.1 nM |
| AGCUACGUUUCGUAGCAGCUAGGUGAGGAUAUUCAAUUGUUCACAUGAGGAUCACCCAUGUAUGUGAAGAAGGCGCCUAGAAAG | 7.16 nM | 5.34 nM |  |  |
| ACGUGACGGUGCGCGAGCGGACGGAGAAGGCAGACAUGAGGAUCACCCAUGUGAGCCUGCUAUUCUGAGGAUAUCCGUCCACAC |  |  | 30.4 nM | 167 nM |
| AAGGACUGUAAAUUAACUCAAAUACAUGAGGAUCACCCAUGUAAGGAUAUCGUCAGGAAUACUGACGAGAAGGUACAUCAGUCC |  |  | 15.6 nM | 20.8 nM |
| GUAGAGUAGUGAGGAUAUACGAGUUCGAUAGAACGGCGAUCCAUUAAUACAUGAGGAUCACCCAUGUAGAAGGCACUUCUCUAC |  |  | 6.4 nM | 69.3 nM |
| CUGAUGUUAGGAUAUCAGGCGCCCGCCACUGGCAAGGCGCAUGAGAAGGGACAUGAGGAUCACCCAUGUAGUAA |  |  | 26.3 nM | 55.7 nM |
| UUGUUGUGAGGAUAUCCAAUAUAUGACAUGAGGAUCACCCAUGUUUCCACUCGUACCUCCGGAGAAGGCACUUAUU |  |  | 31.7 nM | 28.7 nM |
| GUUUACGUAGAAGGAUAUACAUUUGACAUCCUGAUGCACGCAAUACUCACAUGAGGAUCACCCAUGUAGAAGGUCUGCGAAAGA |  |  | 15.5 nM | 24.8 nM |
| GACCUGAGUAAUAAUGUAGAAAUACAUGAGGAUCACCCAUGUAAGGAUAUGCAGUGGAAUACACUGCAGAAGGUACAUCUCAGG |  |  | 16.6 nM | 29.6 nM |
| GAGAGAUAGUAGGAUAUUCUGUACGGGUGACCAGGAGAAGGACUAACAUGAGGAUCACCCAUGUGGCUGGUCAU |  |  | 15.9 nM | 16.2 nM |
| CUACCUUAUGAGAAGGCGAUCAUGAAACAUGAUCGAGGAUAUCAUGUAAACAUGAGGAUCACCCAUGUAUGGGUAUUAUGGUAU | 91.5 nM | 25.4 nM |  |  |
| AUCCCGAUAGUAGGAUAUUUCUGCAGUUGUGGUUAGGUCGCCCUACAUGAGGAUCACCCAUGUAGAGAGAAGGACUGUGGUUAA |  |  | 5.52 nM | 6.7 nM |
| CUCAUGUUAGGAUAUGCGCCCAGCCUAGUGGCCGGGCUCUAGCAGAAGGAACAUGAGGAUCACCCAUGUUUGCA |  |  | 62.5 nM | 18.6 nM |
| AACAAACAUGAGGAUCACCCAUGUCAGGAUAUGCACAAACAAACAAACAAACAAGCAAGCAGAAGGGACACAAC |  |  | 21.7 nM | 39.7 nM |
| UCACGGGACUAAGGAUAUACAUGAACCAUUUUUGUAGAAGGUAGAAUGUUUGAUCAUAAACUAAACAUGAGGAUCACCCAUGUU |  |  | 23.4 nM | 21 nM |
| GCCAUCACAUGAGGAUAUGGCACCGUUUCGGUGCCAGAAGGCAUGUCAUAAGACAUGAGGAUCACCCAUGUAGUUAAGAUGGCA |  | 55.4 nM |  |  |
| AUGAGUAAAGCAGGAUAUCUAUUGUCUCUGAAACAUGAGGAUCACCCAUGUAGAGAAGGGCUAAGUCUUACUCUUCGGAGUUGA |  |  | 9.98 nM | 10.3 nM |
